Experimental findings from ChEMBL document CHEMBL3997844, “Synthesis and anti-inflammatory activity of isoquebecol” (Bioorg Med Chem, 2017) are described below.

Data set [1] has as its system U-937. Nature of the data set: Anti-inflammatory activity in human U937-derived macrophage-like cells assessed as inhibition of LPS-induced IL-6 secretion at 500 uM preincubated for 2 hrs followed by LPS addition measured after 24 hrs by ELISA relative to control. The class given is functional. A general note: In an ELISA, binding on a coated surface is turned into a signal by an enzyme label.

Data set [2] in a line: Cytotoxicity against human U937-derived macrophage-like cells assessed as reduction in cell viability after 24 hrs by MTT assay. The data set is classed as cell-based, U-937. The following applies: read-out: MNCC. In short, it runs like this:
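PMA-differentiated U937 macrophage-like cells (1×10^6 cells/well, RPMI-1% FBS) exposed to 2-fold serial dilutions from 1000 to 7.81 µM for 24 h. Viability read by MTT assay; highest non-cytotoxic concentration recorded.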

Data set [3] relates to U-937. The data set is described as follows: Anti-inflammatory activity in human U937-derived macrophage-like cells assessed as inhibition of LPS-induced IL-6 secretion at 250 uM preincubated for 2 hrs followed by LPS addition measured after 24 hrs by ELISA relative to control. The class given is functional.
Data set [4] has as its system U-937. The data set is described as follows: Anti-inflammatory activity in human U937-derived macrophage-like cells assessed as inhibition of LPS-induced IL-6 secretion at 125 uM preincubated for 2 hrs followed by LPS addition measured after 24 hrs by ELISA relative to control. The data set is classed as functional.
Data set [5] deals with U-937. The data set is described as follows: Anti-inflammatory activity in human U937-derived macrophage-like cells assessed as inhibition of LPS-induced IL-6 secretion at 62.5 uM preincubated for 2 hrs followed by LPS addition measured after 24 hrs by ELISA relative to control. The data set is classed as functional.
Data set [6] relates to U-937. Nature of the data set: Anti-inflammatory activity in human U937-derived macrophage-like cells assessed as inhibition of LPS-induced IL-6 secretion at 31.25 uM preincubated for 2 hrs followed by LPS addition measured after 24 hrs by ELISA relative to control. The class given is functional.
For data set [7], the system named is U-937. The data set is described as follows: Anti-inflammatory activity in human U937-derived macrophage-like cells assessed as inhibition of LPS-induced IL-6 secretion preincubated for 2 hrs followed by LPS addition measured after 24 hrs by ELISA. The data set is classed as functional, cell-based.

A word on the inhibition: it is the drop in the measured response relative to a control, in per cent. Turning to `CCOC(=O)Cc1ccc(O)c(OC)c1`, in data set [1], the inhibition at 500 µM amounted to 0.8%. Besides, the MNTC at 24 h in data set [2] is above 1000 µM. Besides, the inhibition at 250 µM in data set [3] is 0.4%. In data set [4], the inhibition at 125 µM came to 0.2%.

Turning to `CCOC(=O)C(=C(c1ccccc1)c1ccccc1)c1ccccc1`, the inhibition at 500 µM in data set [1] turned out to be 100%. Besides, the inhibition at 62.5 µM in data set [5] was 0.5%. Besides, in data set [2], the MNTC at 24 h was below 15.6 µM. In data set [6], the inhibition at 31.25 µM came to 0.5%. Moreover, the inhibition at 250 µM in data set [3] was found to be 100%. Besides, in data set [4], the inhibition at 125 µM worked out at 11%.

As for `COc1cc(CC(=O)O)ccc1O` [HOMOVANILLIC ACID], in data set [1], the inhibition at 500 µM is 0.6%. Besides, the MNTC at 24 h in data set [2] is above 1000 µM. Besides, in data set [3], the inhibition at 250 µM came to 0.2%. In addition, the inhibition at 125 µM in data set [4] came to 0.3%.

Regarding `CCOC(=O)C(=C(c1ccc(OC)c(O)c1)c1ccc(OC)c(O)c1)c1ccc(OC)c(O)c1`, the inhibition at 500 µM in data set [1] is 100%. The inhibition at 62.5 µM in data set [5] was found to be 31.2%. In data set [2], the MNTC at 24 h came out at 62.5 µM. Moreover, the inhibition at 31.25 µM in data set [6] came out at 0.8%. For the same compound, the inhibition at 250 µM in data set [3] is 100%. The inhibition at 125 µM in data set [4] turned out to be 97.8%.

For `CCOC(=O)Cc1ccc(OC)c(O)c1`, the inhibition at 500 µM in data set [1] was 8.3%. For the same compound, in data set [2], the MNTC at 24 h was above 1000 µM. In addition, the inhibition at 250 µM in data set [3] is 3.2%. Moreover, in data set [4], the inhibition at 125 µM worked out at 0.8%.

Regarding `COc1ccc(CCO)cc1O`, the inhibition at 500 µM in data set [1] worked out at 5.1%. The MNTC at 24 h in data set [2] is above 1000 µM. Also, the inhibition at 250 µM in data set [3] was found to be 2.7%. For the same compound, the inhibition at 125 µM in data set [4] turned out to be 0.9%.

On to `COc1ccc(CC(=O)O)cc1O`, for which the inhibition at 500 µM in data set [1] is 2%. The MNTC at 24 h in data set [2] is above 1000 µM. Also, in data set [3], the inhibition at 250 µM was 2.1%. Moreover, the inhibition at 125 µM in data set [4] is 0.5%.

`CCOC(=O)C(c1ccccc1)C(c1ccccc1)c1ccccc1` (centres undefined): the inhibition at 500 µM in data set [1] came to 99.8%. The inhibition at 62.5 µM in data set [5] was determined as 0.4%. Besides, the MNTC at 24 h in data set [2] amounted to 62.5 µM. Moreover, the inhibition at 31.25 µM in data set [6] turned out to be 0.2%. Moreover, the inhibition at 250 µM in data set [3] was found to be 85.3%. Further, the inhibition at 125 µM in data set [4] worked out at 2%.

As to `OCC(c1ccccc1)C(c1ccccc1)c1ccccc1` (centres undefined), in data set [1], the inhibition at 500 µM amounted to 100%. In addition, the inhibition at 62.5 µM in data set [5] was determined as 15.6%. In data set [2], the MNTC at 24 h was determined as 31.2 µM. For the same compound, the inhibition at 31.25 µM in data set [6] came out at 1.4%. Further, the inhibition at 250 µM in data set [3] was found to be 100%. Besides, in data set [4], the inhibition at 125 µM amounted to 100%.

`COc1ccc(C(CO)C(c2ccc(OC)c(O)c2)c2ccc(OC)c(O)c2)cc1O` (centres undefined): the inhibition at 500 µM in data set [1] is 99.7%. For the same compound, in data set [5], the inhibition at 62.5 µM stood at 43.3%. Further, the MNTC at 24 h in data set [2] was determined as 250 µM. Further, the inhibition at 31.25 µM in data set [6] was determined as 34.5%. Moreover, the inhibition at 250 µM in data set [3] was found to be 96.9%. For the same compound, in data set [4], the inhibition at 125 µM was found to be 48.3%. Further, the inhibition entry in data set [7] was “Dose-dependent effect”.

Consider `CCOC(=O)C(c1ccc(OC)c(O)c1)C(c1ccc(OC)c(O)c1)c1ccc(OC)c(O)c1` (centres undefined), for which the inhibition at 500 µM in data set [1] worked out at 100%. Further, the inhibition at 62.5 µM in data set [5] was determined as 5.9%. In addition, in data set [2], the MNTC at 24 h turned out to be 62.5 µM. Moreover, the inhibition at 31.25 µM in data set [6] was 3%. Further, the inhibition at 250 µM in data set [3] worked out at 96.8%. For the same compound, in data set [4], the inhibition at 125 µM is 41.3%.

Take `COc1cc(C(CO)C(c2ccc(O)c(OC)c2)c2ccc(O)c(OC)c2)ccc1O` (centres undefined): the inhibition at 500 µM in data set [1] is 93.8%. The inhibition at 62.5 µM in data set [5] amounted to 4.7%. Moreover, the MNTC at 24 h in data set [2] came to 500 µM. The inhibition at 31.25 µM in data set [6] came out at 3.7%. Further, the inhibition at 250 µM in data set [3] came to 84.7%. In addition, in data set [4], the inhibition at 125 µM is 55.3%. For the same compound, the inhibition entry in data set [7] is “Dose-dependent effect”.

`CCOC(=O)C(=C(c1ccc(O)c(OC)c1)c1ccc(O)c(OC)c1)c1ccc(O)c(OC)c1`: the inhibition at 500 µM in data set [1] was 100%. The inhibition at 62.5 µM in data set [5] is 11.2%. Moreover, the MNTC at 24 h in data set [2] was 62.5 µM. For the same compound, in data set [6], the inhibition at 31.25 µM worked out at 2.5%. Also, in data set [3], the inhibition at 250 µM worked out at 100%. Besides, the inhibition at 125 µM in data set [4] was 99.5%.

`COc1cc(CCO)ccc1O`: the inhibition at 500 µM in data set [1] worked out at 1.2%. Further, the MNTC at 24 h in data set [2] was above 1000 µM. Besides, the inhibition at 250 µM in data set [3] was 0.9%. Besides, the inhibition at 125 µM in data set [4] was determined as 1.1%.

`COc1cc(C(=O)CO)ccc1O`: the inhibition at 500 µM in data set [1] is 90.1%. Further, the MNTC at 24 h in data set [2] was found to be 500 µM. Besides, the inhibition at 250 µM in data set [3] was determined as 64.4%. In addition, in data set [4], the inhibition at 125 µM worked out at 4.9%.

With `COc1ccc(C(=O)CO)cc1O`, the inhibition at 500 µM in data set [1] worked out at 92.5%. Also, in data set [2], the MNTC at 24 h is 500 µM. For the same compound, the inhibition at 250 µM in data set [3] is 24.1%. For the same compound, the inhibition at 125 µM in data set [4] was determined as 0.8%.

As for `COc1ccc(Cc2ccc(OC)c(O)c2)cc1O`, in data set [1], the inhibition at 500 µM is 99.8%. For the same compound, the MNTC at 24 h in data set [2] is 500 µM. Further, in data set [3], the inhibition at 250 µM was 92.5%. Further, the inhibition at 125 µM in data set [4] came out at 50.7%.

`CCOC(=O)C(c1ccc(O)c(OC)c1)C(c1ccc(O)c(OC)c1)c1ccc(O)c(OC)c1` (centres undefined): the inhibition at 500 µM in data set [1] was found to be 100%. In data set [5], the inhibition at 62.5 µM was determined as 9.4%. The MNTC at 24 h in data set [2] stood at 250 µM. Besides, the inhibition at 31.25 µM in data set [6] came out at 4%. In data set [3], the inhibition at 250 µM was 91.9%. Further, in data set [4], the inhibition at 125 µM amounted to 34.6%.

Take `COc1cc(C(O)CO)ccc1O` (centres undefined): the inhibition at 500 µM in data set [1] is 86.8%. Also, in data set [2], the MNTC at 24 h is 500 µM. In data set [3], the inhibition at 250 µM turned out to be 8%. Moreover, the inhibition at 125 µM in data set [4] was found to be 2.1%.

For the compound `COc1cc(Cc2ccc(O)c(OC)c2)ccc1O`, the inhibition at 500 µM in data set [1] stood at 98.1%. The MNTC at 24 h in data set [2] was found to be 500 µM. Further, the inhibition at 250 µM in data set [3] worked out at 90.5%. For the same compound, in data set [4], the inhibition at 125 µM turned out to be 27.5%.

For `COc1ccc(C(O)CO)cc1O` (centres undefined), the inhibition at 500 µM in data set [1] came to 83.8%. Also, the MNTC at 24 h in data set [2] was determined as 500 µM. In data set [3], the inhibition at 250 µM came out at 20.9%. The inhibition at 125 µM in data set [4] came out at 1.4%.
